Measurements pooled from the literature.
Protocols differ between the studies behind these lines. Values after ≈ are worked out from the molar mass of the structure shown.
Organism: Enterococcus faecalis

`CN[C@H](CC(C)C)C(=O)N[C@H]1C(=O)N[C@@H](CC(N)=O)C(=O)N[C@H]2C(=O)N[C@H]3C(=O)N[C@H](C(=O)N[C@H](C(=O)O)c4cc(O)cc(O)c4-c4cc3ccc4O)[C@H](O)c3ccc(c(Cl)c3)Oc3cc2cc(c3O[C@@H]2O[C@H](CO)[C@@H](O)[C@H](O)[C@H]2O[C@H]2C[C@](C)(N)[C@H](O)[C@H](C)O2)Oc2ccc(cc2Cl)[C@H]1O` has an MBC of 32 µg/mL (≈ 22.1 µM) (microbial killing; drug-resistant strain, clinical isolate).
For `CC(C)CCCCCCCCCCCCc1cc(O)cc(O)c1`, the IC50 was 81.1 µM (microbial growth; ATCC29212).
`CCCCCCCCCCCC(=O)NP(=O)(O)O` gave an MIC of 200 µg/mL (≈ 716 µM) (microbial growth; ATCC33186).
The MIC50 of `ONCc1cc(F)cc(F)c1` is reported as less than 80 µg/mL (microbial growth; ATCC19433; 8 h).
`CCCCCCCCCCCCCCCC(=O)NS(=O)(=O)OC1CCN(C(=O)OC(C)(C)C)CC1` has an MIC of 25 µg/mL (≈ 48.2 µM) (microbial growth, broth dilution; ATCC33186).
With `CCCCCCCCCCCCCCCC(=O)CP(=O)(O)O` the MIC was 12.5 µg/mL (≈ 37.4 µM) (microbial growth; ATCC33186).
With `CC(C)(O/N=C(\C(=O)N[C@@H]1C(=O)N2C(C(=O)[O-])=C(C[n+]3ccccc3)CS[C@H]12)c1csc(N)n1)C(=O)O` the MBC was greater than 128 µg/mL (microbial killing; drug-resistant strain, clinical isolate).
For `O=C(CCCCCCCCCCOc1ccccc1)NP(=O)(O)O`, the MIC was 100 µg/mL (≈ 280 µM) (microbial growth; ATCC33186).
`CC(C)CCCCCCCCCCCCCCc1cc(O)cc(O)c1` gave an IC50 of 16.9 µM (microbial growth; ATCC29212).
With `CCCCCCCCCCCCCCCC(=O)NS(=O)(=O)Oc1ccc(C)cc1` the MIC was 12.5 µg/mL (≈ 29.4 µM) (microbial growth, broth dilution; ATCC33186).
For `CCCCCCCCCCCCCCCc1cc(O)cc(O)c1`, the IC50 was greater than 200 µM (microbial growth; ATCC29212).
`CCCCCCCCCCCCCCCC(=O)NS(=O)(=O)Oc1ccc(OC)cc1` gave an MIC of greater than 200 µg/mL (microbial growth; ATCC33186).
`CC1(C)S[C@@H]2[C@H](NC(=O)[C@H](N)c3ccccc3)C(=O)N2[C@H]1C(=O)O` gave an inhibition zone of 26 mm (microbial growth, well diffusion; ATCC29212; 60000 µg/mL).
